Activity calls are given as the source filed them. The rule behind the calls is not given here.
How the values were obtained:
Cavia porcellus [1] = organism: Cavia porcellus; assay: Negative ionotropic activity in potassium depolarized guinea pig longitudinal smooth muscle assessed as inhibition of calcium-induced contraction at 10^-5 M; assay type: functional
[2] = Negative ionotropic activity in potassium depolarized guinea pig longitudinal smooth muscle assessed as inhibition of calcium-induced contraction; assay type: functional, Cavia porcellus
[3] = test system: Cystic fibrosis transmembrane conductance regulator (Homo sapiens), P13569 [F508del]; assay: Activity at CFTR F508 deletion mutant expressed in forskolin-stimulated FRT cells assessed as maximal increase in iodine influx measured as YFP quenching rate up to 20 uM after 24 hrs by fluorescence assay; assay type: cell-based
How it was run: (§1)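 ΔF508-CFTR and halide-sensitive YFP coexpressed in FRT cells, held at 27 °C for 24 h for rescue, then stimulated 30–40 min with 20 μM forskolin with or without compound at 0.2, 2 and 20 μM. Fluorescence read before and after I– addition (100 mM final). Normalized decay fitted exponentially for maximal quenching rate; dose–response fitted with Hill equation for potency and maximal effect. Three independent determinations.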

[4] = test system: Cystic fibrosis transmembrane conductance regulator (Homo sapiens), P13569 [F508del]; assay: Activity at CFTR F508 deletion mutant expressed in forskolin-stimulated FRT cells assessed as maximal increase in iodine influx measured as YFP quenching rate at 0.2 uM after 24 hrs by fluorescence assay; assay type: cell-based; how it was run: as §1
[5] = test system: Cystic fibrosis transmembrane conductance regulator (Homo sapiens), P13569 [F508del]; assay: Activity at CFTR F508 deletion mutant expressed in forskolin-stimulated FRT cells assessed as maximal increase in iodine influx measured as YFP quenching rate after 24 hrs by fluorescence assay; assay type: cell-based; how it was run: as §1
[6] = Binding affinity to CFTR F508 deletion mutant expressed in forskolin-stimulated FRT cells assessed as increase in iodine influx measured as YFP quenching rate after 24 hrs by fluorescence assay; assay type: cell-based; how it was run: as §1
[7] = Ratio EC50 for nifedipine to compound for negative […] activity against potassium-induced contraction in left atrium of guinea pig; assay type: functional, Cavia porcellus, Cardiac atrium
Cavia porcellus [8] = organism: Cavia porcellus; assay: Negative ionotropic activity in potassium depolarized guinea pig longitudinal smooth muscle assessed as inhibition of calcium-induced contraction at 5 X 10^-7 M; assay type: functional
[9] = Bronchodilatory activity in guinea pig trachea assessed as inhibition of carbachol-induced contraction at 10^-4 M; assay type: functional; conditions: Cavia porcellus
Cavia porcellus [10] = organism: Cavia porcellus; assay: Negative ionotropic activity in potassium depolarized guinea pig longitudinal smooth muscle assessed as inhibition of calcium-induced contraction at 5 X 10^-5 M; assay type: functional
[11] = Ratio EC50 for negative chronotropic activity against potassium-induced contraction in guinea pig right atrium to EC50 for negative […] activity against potassium-induced contraction in guinea pig left atrium; assay type: functional, Cavia porcellus, Cardiac atrium
[12] = Bronchodilatory activity in guinea pig trachea assessed as inhibition of carbachol-induced contraction at 10^-5 M; assay type: functional; conditions: Cavia porcellus
[13] = Negative chronotropic activity against potassium-induced contraction in guinea pig right atrium assessed as decrease atrial rate at 10^-5 M relative to control; assay type: functional; conditions: Cavia porcellus, Cardiac atrium
How it was run: (§2)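 Spontaneously beating isolated guinea pig right atrium, pretreatment rate 165–190 beats/min. Drugs added cumulatively. Decrease in atrial rate expressed as percent change from control, n = 7–8. […] Control versus treated tested at each concentration by Student's t-test, P < 0.05. Mean ± SEM.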

[14] = Negative chronotropic activity against potassium-induced contraction in guinea pig right atrium assessed as decrease atrial rate; assay type: functional, tissue-based; conditions: Cavia porcellus, Cardiac atrium; how it was run: as §2
[15] = Negative ionotropic activity against potassium-induced contraction in guinea pig left atrium assessed as […] at 10^-6 M relative to control; assay type: functional; conditions: Cavia porcellus, Cardiac atrium
How it was run: (§3)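 Isolated guinea pig left atrium paced at 1 Hz. Drugs added cumulatively. Negative inotropic effect expressed as percent change from control, n = 5–6. […] Student's t-test against control at each concentration, P < 0.05. Mean ± SEM.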

Aorta [16] = assay: Vasorelaxant activity in potassium depolarized guinea pig aortic strip assessed as inhibition of calcium-induced contraction at 10^-4 M; assay type: functional; conditions: Cavia porcellus
How it was run: (§4)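 Guinea pig aortic strips depolarized with 80 mM K+, with cumulative drug addition. Relaxation given as mean ± SEM. […] Student's t-test against control, P < 0.05.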

Cavia porcellus [17] = organism: Cavia porcellus; assay: Negative ionotropic activity in potassium depolarized guinea pig longitudinal smooth muscle assessed as inhibition of calcium-induced contraction at 10^-6 M; assay type: functional
[18] = Negative ionotropic activity against potassium-induced contraction in guinea pig left atrium assessed as decrease in developed tension; conditions: Cavia porcellus, Cardiac atrium
[19] = Negative chronotropic activity against potassium-induced contraction in guinea pig right atrium assessed as decrease atrial rate at 5 X 10^-6 M relative to control; assay type: functional; conditions: Cavia porcellus, Cardiac atrium; how it was run: as §2
Aorta [20] = assay: Vasorelaxant activity in potassium depolarized guinea pig aortic strip assessed as inhibition of calcium-induced contraction at 10^-5 M; assay type: functional; conditions: Cavia porcellus; how it was run: as §4
[21] = Bronchodilatory activity in guinea pig trachea assessed as inhibition of carbachol-induced contraction; assay type: functional, tissue-based, Cavia porcellus
[22] = Negative ionotropic activity against potassium-induced contraction in guinea pig left atrium assessed as […] at 10^-7 M relative to control; assay type: functional; conditions: Cavia porcellus, Cardiac atrium; how it was run: as §3
[23] = Negative chronotropic activity against potassium-induced contraction in guinea pig right atrium assessed as decrease atrial rate at 10^-4 M relative to control; assay type: functional; conditions: Cavia porcellus, Cardiac atrium; how it was run: as §2
[24] = Negative ionotropic activity against potassium-induced contraction in guinea pig left atrium assessed as […] at 10^-4 M relative to control; assay type: functional; conditions: Cavia porcellus, Cardiac atrium; how it was run: as §3

Chain of Cystic fibrosis transmembrane conductance regulator (Homo sapiens), P13569 [F508del] (P13569 as listed by the source): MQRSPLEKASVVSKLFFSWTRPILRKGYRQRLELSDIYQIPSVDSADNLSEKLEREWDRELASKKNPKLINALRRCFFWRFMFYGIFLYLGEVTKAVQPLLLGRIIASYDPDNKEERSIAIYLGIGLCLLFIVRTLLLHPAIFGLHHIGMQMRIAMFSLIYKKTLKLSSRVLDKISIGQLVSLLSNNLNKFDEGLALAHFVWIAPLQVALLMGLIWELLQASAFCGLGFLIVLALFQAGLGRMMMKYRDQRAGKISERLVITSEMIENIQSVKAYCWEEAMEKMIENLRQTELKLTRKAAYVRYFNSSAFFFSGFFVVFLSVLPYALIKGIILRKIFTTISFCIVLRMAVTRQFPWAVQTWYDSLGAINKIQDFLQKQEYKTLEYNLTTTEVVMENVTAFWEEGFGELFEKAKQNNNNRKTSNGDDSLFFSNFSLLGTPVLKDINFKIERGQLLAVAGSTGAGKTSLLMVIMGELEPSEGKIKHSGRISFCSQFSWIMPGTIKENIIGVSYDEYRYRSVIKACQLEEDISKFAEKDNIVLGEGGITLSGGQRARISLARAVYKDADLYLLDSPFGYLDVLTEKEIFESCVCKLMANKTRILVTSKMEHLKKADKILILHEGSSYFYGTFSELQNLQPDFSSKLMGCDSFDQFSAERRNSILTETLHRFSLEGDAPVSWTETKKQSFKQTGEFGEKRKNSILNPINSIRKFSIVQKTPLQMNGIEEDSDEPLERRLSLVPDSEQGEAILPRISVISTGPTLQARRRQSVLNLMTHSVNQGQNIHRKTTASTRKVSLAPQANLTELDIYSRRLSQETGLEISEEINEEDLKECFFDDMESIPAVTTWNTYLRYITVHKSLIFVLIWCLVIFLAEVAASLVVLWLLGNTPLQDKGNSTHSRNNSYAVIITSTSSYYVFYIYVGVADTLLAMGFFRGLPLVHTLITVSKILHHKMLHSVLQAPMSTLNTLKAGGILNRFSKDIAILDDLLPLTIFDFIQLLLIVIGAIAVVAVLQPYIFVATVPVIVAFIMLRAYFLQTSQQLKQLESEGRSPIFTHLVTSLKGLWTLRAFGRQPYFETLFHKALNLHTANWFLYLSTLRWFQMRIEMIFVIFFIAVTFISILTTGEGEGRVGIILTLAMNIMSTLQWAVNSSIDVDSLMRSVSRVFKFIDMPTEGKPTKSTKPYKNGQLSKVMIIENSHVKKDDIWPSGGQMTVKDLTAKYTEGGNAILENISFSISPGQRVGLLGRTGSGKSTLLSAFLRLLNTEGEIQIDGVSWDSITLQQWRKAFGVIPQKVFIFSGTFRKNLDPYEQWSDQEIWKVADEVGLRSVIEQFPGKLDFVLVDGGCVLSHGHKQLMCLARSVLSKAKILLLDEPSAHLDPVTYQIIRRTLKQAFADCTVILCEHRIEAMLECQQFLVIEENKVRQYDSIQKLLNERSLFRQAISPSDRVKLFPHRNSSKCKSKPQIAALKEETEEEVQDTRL

SMILES: COC(=O)C1=C(C)NC(C)=C(C(=O)OC)C1c1c(-c2cc(OC)ccc2OC)nc2sc(C)cn12
- inhibition (Cavia porcellus [1]): 74%
- IC50 [2]: 4890 nM
- Activity [3]: inactive
- Activity [4]: inactive

SMILES: COC(=O)C1=C(C)NC(C)=C(C(=O)OC)C1c1c(C)nc2sc(Cl)cn12
- IC50 [2]: 550 nM
- Emax [5]: 60 ms-1
- Kd [6]: 42900 nM
- Activity [4]: inactive
- Ratio EC50 [7]: 2.6

SMILES: COC(=O)C1=C(C)NC(C)=C(C(=O)OC)C1c1c(-c2cc(OC)c([N+](=O)[O-])cc2OC)nc2sc(Cl)cn12
- inhibition (Cavia porcellus [8]): 92%
- IC50 [2]: 74 nM
- inhibition at 100 µM [9]: 35%
- Activity [3]: inactive
- Activity [4]: inactive

SMILES: COC(=O)C1=C(C)NC(C)=C(C(=O)OC)C1c1c(Cl)nc2scc(C)n12
- IC50 [2]: 510 nM
- Emax [5]: 60 ms-1
- Kd [6]: 21400 nM
- Activity [4]: inactive
- Ratio EC50 [7]: 2.6

SMILES: COC(=O)C1=C(C)NC(C)=C(C(=O)OC)C1c1c(-c2cc(OC)c(OC)cc2[N+](=O)[O-])nc2sccn12
- inhibition (Cavia porcellus [10]): 86%
- IC50 [2]: 11400 nM
- Activity [3]: inactive
- Activity [4]: inactive
- Ratio EC50 [11]: 9

SMILES: COC(=O)C1=C(C)NC(C)=C(C(=O)OC)C1c1c(-c2ccccc2OC(F)(F)F)nc2sccn12
- inhibition at 10 µM [12]: 47%
- Activity [3]: inactive
- Activity [4]: inactive

SMILES: CCOC(=O)C1=C(C)NC(C)=C(C(=O)OCC)C1c1c(-c2ccc(Cl)c(Cl)c2Cl)nc2sccn12
- IC50 [2]: 38 nM
- inhibition at 10 µM [12]: 40%
- Emax [5]: 46 ms-1
- Kd [6]: 3200 nM
- Activity [4]: inactive
- inhibition at 10 µM [13]: 92%
- EC50 [14]: 610 nM
- inhibition at 1 µM [15]: 90%
- inhibition at 100 µM (Aorta [16]): 17%
- inhibition (Cavia porcellus [17]): 77%
- EC50 [18]: 430 nM

SMILES: CCOC(=O)C1=C(C)NC(C)=C(C(=O)OCC)C1c1cccc(Oc2ccccc2)c1
- inhibition (Cavia porcellus [1]): 83%
- IC50 [2]: 230 nM
- inhibition at 10 µM [12]: 30%
- Emax [5]: 62 ms-1
- Kd [6]: 370 nM
- inhibition at 5 µM [19]: 38%
- inhibition at 1 µM [15]: 80%
- inhibition at 10 µM (Aorta [20]): 17%
- EC50 [18]: 29 nM

SMILES: CCOC(=O)C1=C(C)NC(C)=C(C(=O)OCC)C1c1c(Cl)nc2sc(C)cn12
- IC50 [2]: 57 nM
- IC50 [21]: 2340 nM
- Emax [5]: 60 ms-1
- Kd [6]: 8400 nM
- Activity [4]: inactive
- inhibition at 5 µM [19]: 36%
- inhibition at 0.1 µM [22]: 56%
- inhibition at 100 µM (Aorta [16]): 8%
- EC50 [18]: 31 nM

SMILES: COC(=O)C1=C(C)NC(C)=C(C(=O)OC)C1c1c(-c2ccc(OC)c(OC)c2)nc2sccn12
- IC50 [2]: 450 nM
- Activity [3]: inactive
- Activity [4]: inactive
- inhibition (Cavia porcellus [17]): 90%

SMILES: COC(=O)C1=C(C)NC(C)=C(C(=O)OC)C1c1c(-c2ccccc2)nc2n1CCS2
- IC50 [2]: 260 nM
- Activity [3]: inactive
- Activity [4]: inactive
- inhibition at 100 µM [23]: 90%
- EC50 [14]: 8630 nM
- inhibition at 100 µM [24]: 78%
- inhibition at 100 µM (Aorta [16]): 46%
- Ratio EC50 [11]: 22
- inhibition (Cavia porcellus [17]): 80%
- EC50 [18]: 390 nM

SMILES: COC(=O)C1=C(C)NC(C)=C(C(=O)OC)C1c1c(C)nc2sc(C)cn12
- inhibition (Cavia porcellus [1]): 70%
- IC50 [2]: 8830 nM
- inhibition at 10 µM [12]: 27%
- Activity [3]: inactive
- Activity [4]: inactive

SMILES: COC(=O)C1=C(C)NC(C)=C(C(=O)OC)C1c1c(-c2ccccc2OC)nc2sccn12
- IC50 [2]: 860 nM
- Activity [3]: inactive
- Activity [4]: inactive

— ChEMBL document CHEMBL1811821, “Cystic fibrosis: a new target for 4-Imidazo[2,1-b]thiazole-1,4-dihydropyridines” (J Med Chem, 2011)
